This is an account of results in ChEMBL document CHEMBL4017495, “Identification and Characterization of the First Selective Y4 Receptor Positive Allosteric Modulator” (J Med Chem, 2017).

For assay [1], the target named is T1, Neuropeptide Y receptor type 4 (Homo sapiens, UniProt P50391). In words: Positive allosteric modulation of human C-terminal eYFP-fused human NY4 receptor expressed in African green monkey COS7 cells co-expressing delta6Galphaqi4-myr assessed as potentiation of pancreatic polypeptide-mediated Ca2+ flux treated at 20 secs post baseline detection followed by addition of pancreatic polypeptide after 140 secs by Fluo2-AM fluorescent dye based-assay. Type of assay: functional, cell-based. Summed up: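 COS7 cells stably co-expressing Y4R-eYFP and Δ6Gαqi4-myr were seeded overnight. They were loaded with 2.4 μM Fluo2-AM in HBSS/20 mM HEPES/[…] for 60 min at 37 °C, then kept in assay buffer. Fluorescence was read at ex 485/em 525 nm. Compound was added after a 20 s baseline and peptide at 140 s. Response was taken as x-fold over basal, normalized to the DMSO control, and fitted to an operational model of allosterism. Duplicates, at least three independent runs.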
T1 sequence (P50391 whole entry, the tested form may be a part): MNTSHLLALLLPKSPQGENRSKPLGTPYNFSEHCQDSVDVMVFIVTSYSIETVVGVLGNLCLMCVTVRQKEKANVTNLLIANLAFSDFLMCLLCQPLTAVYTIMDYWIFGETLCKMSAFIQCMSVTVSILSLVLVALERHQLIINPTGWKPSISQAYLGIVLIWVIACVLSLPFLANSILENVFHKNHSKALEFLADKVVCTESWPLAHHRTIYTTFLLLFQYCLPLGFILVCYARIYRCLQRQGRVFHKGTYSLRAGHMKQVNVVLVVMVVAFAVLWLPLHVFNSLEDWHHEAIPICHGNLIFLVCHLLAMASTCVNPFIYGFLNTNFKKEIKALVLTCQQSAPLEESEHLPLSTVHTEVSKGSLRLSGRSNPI
In general terms: Calcium assays in cells follow changes in intracellular calcium, usually with a dye or a luminescent sensor.

Assay [2] addresses Neuropeptide Y receptor type 4 (Mus musculus) (UniProt Q61041). In words: Positive allosteric modulation of NY4 receptor in mouse descending colon mucosa assessed as increase in mucosal antisecretory response to pancreatic polypeptide at 30 uM preincubated for 5 mins followed by pancreatic polypeptide addition after 20 mins. Summed up: (§1)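 Mouse descending colon mucosa was mounted in Ussing chambers (0.14 cm2 exposed) in oxygenated Krebs–Henseleit at 37 °C, voltage-clamped at 0 mV, with Isc recorded continuously. After a stable basal Isc (20–30 min), basolateral pretreatment was 30 μM compound or DMSO vehicle (0.3%) for 5 min. VIP (10 nM) was given for 5–10 min, then single rat PP additions (3, 10 or 30 nM). PYY (10 nM) followed 20 min later.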

For assay [3], the target named is T2, Neuropeptide Y receptor type 1/2 (Mus musculus) (UniProt Q04573+P97295). Nature of the assay: Positive allosteric modulation of NY1/2 receptor in mouse descending colon mucosa assessed as increase in mucosal antisecretory response to peptide YY at 30 uM preincubated for 5 mins followed by pancreatic polypeptide addition after 20 mins. Summed up: as §1
T2 sequence (P97295 whole entry, looked up): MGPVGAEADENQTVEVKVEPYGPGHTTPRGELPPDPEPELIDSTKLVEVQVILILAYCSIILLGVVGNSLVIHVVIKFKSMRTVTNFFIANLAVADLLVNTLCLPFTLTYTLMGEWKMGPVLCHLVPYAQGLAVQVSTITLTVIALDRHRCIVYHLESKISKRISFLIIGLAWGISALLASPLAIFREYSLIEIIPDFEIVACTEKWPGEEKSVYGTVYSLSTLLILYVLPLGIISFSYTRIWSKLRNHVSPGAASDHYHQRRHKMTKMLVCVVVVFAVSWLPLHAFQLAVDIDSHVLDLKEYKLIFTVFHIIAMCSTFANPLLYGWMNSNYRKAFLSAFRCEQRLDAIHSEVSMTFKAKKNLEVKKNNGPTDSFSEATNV
T2 sequence (Q04573 whole entry, looked up): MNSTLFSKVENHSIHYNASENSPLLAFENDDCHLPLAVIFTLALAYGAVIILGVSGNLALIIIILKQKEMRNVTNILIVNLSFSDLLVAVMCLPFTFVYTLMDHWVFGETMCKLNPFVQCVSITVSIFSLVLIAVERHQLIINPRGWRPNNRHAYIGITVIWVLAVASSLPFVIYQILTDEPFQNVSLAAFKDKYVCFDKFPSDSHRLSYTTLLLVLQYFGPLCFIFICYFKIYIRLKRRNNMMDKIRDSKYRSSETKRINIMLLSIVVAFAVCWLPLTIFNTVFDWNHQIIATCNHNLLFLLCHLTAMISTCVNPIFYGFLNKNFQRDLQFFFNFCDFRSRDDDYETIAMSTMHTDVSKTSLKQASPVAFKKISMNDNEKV
In assay [4] the target is T2, Neuropeptide Y receptor type 1/2 (Mus musculus). Nature of the assay: Positive allosteric modulation of NY1/2 receptor in mouse descending colon mucosa assessed as increase in mucosal antisecretory response to vasoactive intestinal polypeptide at 30 uM preincubated for 5 mins followed by pancreatic polypeptide addition after 20 mins. Summed up: as §1
The target in assay [5] is Neuropeptide Y receptor type 4 (Mus musculus) (UniProt Q61041). In words: Agonist activity at NY4 receptor in mouse descending colon mucosa assessed as increase in mucosal antisecretory response at 30 uM incubated for 5 mins. In short, it runs like this:
as §1

Assay [6] has as its target T1, Neuropeptide Y receptor type 4.
The target is the same in assay [7]. This is another data set of the same source.
The target is the same in assay [8]. This is another data set of the same source.
Assay [9] shares this target. This is another data set of the same source.
The target is the same in assay [10]. The source holds these as a separate data set.
Assay [11] has the same target. The source holds these as a separate data set.
The target is the same in assay [12]. The source holds these as a separate data set.
Assay [13] shares this target. This is another data set of the same source.
Assay [14] has the same target. The source holds these as a separate data set.
Assay [15] shares this target. Conditions: 30 uM.
Assay [16] shares this target. Conditions: 30 uM. The source holds these as a separate data set.
Assay [17] shares this target. The note with it: 30 uM. The source holds these as a separate data set.
Assay [18] has the same target. The note with it: HEK293, 30 uM.
Assay [19] shares this target. The note with it: HEK293, 30 uM. The source holds these as a separate data set.
Assay [20] has the same target. Conditions: HEK293, 30 uM. This is another data set of the same source.

The source made the active and inactive calls. The rule behind the calls is not given here.

Chain of Neuropeptide Y receptor type 4 (Mus musculus) (Q61041 whole entry): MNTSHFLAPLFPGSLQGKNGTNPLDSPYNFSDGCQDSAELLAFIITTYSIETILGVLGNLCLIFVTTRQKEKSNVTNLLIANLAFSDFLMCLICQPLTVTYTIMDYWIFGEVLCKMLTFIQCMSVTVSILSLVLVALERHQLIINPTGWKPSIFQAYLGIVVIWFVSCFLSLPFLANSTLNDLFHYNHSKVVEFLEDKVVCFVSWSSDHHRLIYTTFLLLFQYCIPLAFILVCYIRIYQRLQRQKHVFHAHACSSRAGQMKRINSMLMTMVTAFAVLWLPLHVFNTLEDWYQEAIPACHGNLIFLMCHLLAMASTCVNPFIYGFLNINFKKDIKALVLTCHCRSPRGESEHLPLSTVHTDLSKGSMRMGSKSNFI

The EC50 is the concentration at which the effect is half-maximal. Usually pKb stands for the negative decadic logarithm of the Kb, by convention in mol/L. Usually Emax stands for the maximal effect, on the per cent scale that the assay sets. Turning to `CC(C)(C)c1ccc(OC2CCCCC2O)cc1` (stereo not given), the concentration giving a half-maximal response (EC50) in [1] came out at 5.1 µM. In addition, the result in assay [2] was Active. The outcome in assay [3], in assay [4] and in [5] was inactive. The log(activity) in assay [6] came out at 0.9; in assay [7], 0.3; in assay [8], 0.79; in [9], 0.41; in assay [10], 0.46; in assay [11], 0.36. Moreover, the negative-log Kb (pKb) in [12], in [13] and in assay [14] was 4.4 throughout. Moreover, the Emax worked out at 94% in assay [15]; 89% in assay [16]; 95% in assay [17]; 118% in assay [18]; 145% in assay [19]; 144% in assay [20].
